Assay results of several laboratories.
Each line is one published result; the experiments were not run side by side.
Target: Calcium/calmodulin-dependent protein kinase type II subunit delta (CAMK2D, Homo sapiens, UniProt Q13557)

SMILES	test	test system	setting	quantity	value
O=C(Nc1cnn(-c2csc(C(=O)NC3COC3)c2)c1)Nc1c(F)cccc1Cl	enzyme activity, inhibitor		5 µM	remaining activity	93.5%
CSc1cccnc1N1CCN(Cc2nc3ccccc3[nH]2)CC1	cell-free assay, competition with immobilised ligand		1 µM	remaining binding	100%
CCN(CC)CCNC(=O)c1c(C)[nH]c(/C=C2\C(=O)Nc3ccc(F)cc32)c1C	enzyme activity, inhibitor		10 µM	inhibition	96%
C[S+]([O-])c1ccc(-c2nc(-c3ccncc3)c(-c3ccc(F)cc3)[nH]2)cc1 (stereo not drawn)	cell-free assay		0.5 µM	remaining signal	103%
COc1cccc(CNC(=O)c2nc3scc(COCc4ccc(C(=O)O)cc4)c3c(=O)[nH]2)c1	cell-free assay, competition with immobilised ligand		1 µM	remaining binding	100%
C[C@@H]1CCN(C(=O)CC#N)C[C@@H]1N(C)c1ncnc2[nH]ccc12	cell-free assay		0.5 µM	remaining signal	98.2%
Cc1sc(C(=O)NC2COC2)cc1-n1cc(NC(=O)Nc2c(F)cccc2Cl)cn1	enzyme activity, inhibitor		10 µM	remaining activity	91.3%
NS(=O)(=O)c1cc(NC(=O)Cc2ccccc2)ccc1Oc1cccc(Cl)c1	cell-free assay, competition with immobilised ligand		1 µM	remaining binding	97%
Nc1ncnc2occ(-c3ccc(NC(=O)Nc4cc(C(F)(F)F)ccc4F)cc3)c12	cell-free assay, inhibitor		20 µM	remaining signal	94%
Cc1ccc(Nc2nccc(N(C)c3ccc4c(C)n(C)nc4c3)n2)cc1S(N)(=O)=O	enzyme activity, inhibitor		10 µM	inhibition	66%
CCN1CCN(Cc2ccc(NC(=O)c3ccc(C)c(Oc4ccnc5[nH]ccc45)c3)cc2C(F)(F)F)CC1	target engagement in cells, inhibitor, chemoproteomics	Huh-7	1 µM	inhibition	-12%
COc1cc(Cl)c(C(=O)N[C@@H](CN[C@H]2CC[C@@H](N)CC2)Cc2ccc(C#N)cc2)cc1-c1ccc(CN[C@H](C)c2ccc(C)cc2)o1	enzyme activity, inhibitor		1 µM	remaining activity	100%
CC(=O)N1CCC(c2ccc(C(=O)NC(=N)N)cc2C(F)(F)F)CC1	cell-free assay, competition with immobilised ligand		1 µM	remaining binding	100%
Cc1cnc(NC2CCOCC2)nc1-n1cnc(C(=O)NC(CN)c2cc(F)cc(Cl)c2)c1 (stereo not drawn)	enzyme activity, inhibitor, radiometric		1 µM	remaining activity	91%
Cc1ccc(-n2nc(C(C)(C)C)cc2NC(=O)Nc2ccc(OCCN3CCOCC3)c3ccccc23)cc1	enzyme activity, inhibitor		10 µM	inhibition	22%
CC(C)(C)c1nc(-c2cccc(NS(=O)(=O)c3c(F)cccc3F)c2F)c(-c2ccnc(N)n2)s1	enzyme activity, inhibitor, radiometric		1 µM	remaining activity	97%
COc1cc2ncnc(Nc3ccc(Oc4ccccc4)c(C)c3C)c2cc1OC	enzyme activity, inhibitor		1 µM	inhibition	2%
COc1cccc2c(NCc3ccccc3)nc(-n3c(N)nc4ccccc43)nc12	target engagement in cells, inhibitor, chemoproteomics		20 mM	inhibition	-14.3%
COc1ccc2c(c1)O[C@H](c1ccc(OC)c(OC)c1)C[C@@H]2NC(=O)C1(c2ccc3c(c2)OC(F)(F)O3)CC1	cell-free assay, competition with immobilised ligand		1 µM	remaining binding	100%
O=C1Nc2ccc(Cl)cc2C1=Cc1cc(Cl)c(O)c(Cl)c1	cell-free assay		0.5 µM	remaining signal	80.2%
Cc1ccc(NC(=O)c2ccc(C)c(C(F)(F)F)c2)cc1C#Cc1nn(C2CCC(O)CC2)c2ncnc(N)c12 (stereo not drawn)	cell-free assay		10 µM	remaining signal	89%
O=C(O)[C@@H]1[C@@H](Cn2nnc3ccccc3c2=O)CC[C@H]1C(=O)c1ccc(OCCC2CCOCC2)cc1	cell-free assay, competition with immobilised ligand		1 µM	remaining binding	100%
CNC(=O)c1cc(Oc2ccc(NC(=O)Nc3ccc(Cl)c(C(F)(F)F)c3)cc2)ccn1	enzyme activity, inhibitor		10 µM	inhibition	79%
O=C1NC(c2ccccn2)Sc2ccccc21 (stereo not drawn)	cell-free assay, competition with immobilised ligand		1 µM	remaining binding	75%
CC(C)c1ccc(NC(=O)c2cccs2)c(-c2nc3ccccc3[nH]c2=O)c1	enzyme activity, inhibitor		1 µM	activity vs control	102%
Cc1c(NC(=O)c2cc(C(N)=O)nc3cc(F)ccc23)c(C(F)(F)F)nn1Cc1ccc(C#N)cc1	cell-free assay, competition with immobilised ligand		1 µM	remaining binding	90%
Cc1cc(NC(=O)c2cccc3cc(-c4cccc5[nH]nc(N)c45)ccc23)ccc1F	enzyme activity, inhibitor		0.1 µM	activity vs control	102%
